Data from PubChem BioAssay AID624467 (The Scripps Research Institute Molecular Screening Center, 2012).
About 3,600 (1%) of roughly 360,000 compounds were called active.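 How the source made its calls: active means activation above the mean activation of all test compounds in the run plus 3 SD (cut at about 38% in these data); inactive means the rest.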 The sample as a whole holds a higher share of actives than the screen did.

target: Trace amine-associated receptor 1 (Homo sapiens) (UniProt Q96RJ0); assay: human TAAR1 agonists, primary screen, Fluo-8 calcium fluorescence, CHO RD-HGA16 cells (AID 624467); conditions: CHO RD-HGA16 TAAR1, Fluo-8 calcium fluorescence; at 3 µM; active compounds read high; vehicle wells 0%, saturating PEA agonist 100%
Summary of the method: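 test system = CHO RD-HGA16 cells carrying human TAAR1 plus Gα16 | schedule = 17-24 h seeding, 75 min 37 °C dye, 30 min RT | compound dosing = 3 µM single concentration | control set = DMSO and PEA EC100 | replicates = n 1 | signal = Fluo-8 fluorescence, 5 s baseline then 140 s kinetic read | measure = percent activation vs PEA EC100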

Sequence of Trace amine-associated receptor 1 (Homo sapiens) (Q96RJ0 whole entry, looked up): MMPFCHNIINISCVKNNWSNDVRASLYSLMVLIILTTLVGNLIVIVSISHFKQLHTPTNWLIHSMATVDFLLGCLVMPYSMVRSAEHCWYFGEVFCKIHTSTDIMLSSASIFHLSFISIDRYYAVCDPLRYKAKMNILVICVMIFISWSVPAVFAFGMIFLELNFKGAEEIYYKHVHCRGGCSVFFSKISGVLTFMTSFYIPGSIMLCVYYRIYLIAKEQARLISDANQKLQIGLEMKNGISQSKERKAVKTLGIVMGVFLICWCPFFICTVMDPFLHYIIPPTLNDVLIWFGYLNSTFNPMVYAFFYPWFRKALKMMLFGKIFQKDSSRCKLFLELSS

SMILES | activation
CCOc1ccc(Nc2nc(Cc3nnc(SCC(=O)NC4CCCC4)n3C)cs2)cc1 | 11.9% (inactive)
CCCCNC(=S)N/N=C1\CCCCc2ccccc21 | -2.14% (inactive)
CCOc1ccc(C(=O)Nc2nccs2)cc1[N+](=O)[O-] | 5.29% (inactive)
O=C(COC(=O)c1cccc(Cl)c1)NC(=O)NCc1ccccc1 | 2.7% (inactive)
CCc1ccc(NC(=O)Nc2ccncc2)cc1 | 30.2% (inactive)
CCOc1ccc(Cn2nnc(C(=O)Nc3ccc(OC)cc3OC)c2N)cc1 | 42.5% (active)
COC(=O)[C@]12C[C@H](CC(=O)NCCc3ccccc3OC)C(=O)N(Cc3ccccc3)C1=C[C@H](C(C)C)O[C@@H]2C1CC1 | 30.4% (inactive)
COc1ccc(C(C(=O)Nc2c(C)cccc2C)N2CCN(c3ccc(C)cc3)CC2)cc1 (centres undefined) | 5.99% (inactive)
COc1ccc(NS(=O)(=O)c2cc3c(cc2C)N(C(C)=O)CCO3)cc1 | 1.33% (inactive)
CN(C)S(=O)(=O)N1CCC(Oc2cccc(C(=O)NCCCC3CCCC3)c2)CC1 | 11.3% (inactive)
CCOC(=O)Cc1csc(NC(NC(=O)OCC)(C(F)(F)F)C(F)(F)F)n1 | 11.4% (inactive)
CCc1ccc(N2CC(O)=C(c3nc4ccccc4c(=O)[nH]3)C2=N)cc1 | 7.2% (inactive)
NC1=NC(c2ccc([N+](=O)[O-])cc2)N(c2ccc(F)cc2)C(N)=N1 (centres undefined) | 2.32% (inactive)
CCc1ccc(-c2nn(-c3ccccc3)cc2CSC(=N)N)cc1 | 99.3% (active)
CC1(C(=O)OCC(=O)Nc2ncc(Cl)cc2Cl)CC1(Cl)Cl (centres undefined) | -0.29% (inactive)
FC(F)(F)c1ccc(-n2cn[nH]c2=S)cc1 | 0.73% (inactive)
COC(=O)[C@@H](Cc1ccccc1)NC(=O)NCCc1ccccc1 | -0.6% (inactive)
O=C(NCC1(N2CCCCC2)CCCCC1)c1cccc(S(=O)(=O)Nc2ccccc2Cl)c1 | -0.1% (inactive)
COc1cccc(CNC(=O)[C@H]2CCCN2C(=O)[C@H]2CCCN2C(=O)c2cc(F)cc(F)c2)c1 | 2.08% (inactive)
COc1ccccc1C(c1nnnn1C(C)(C)C)N1CCN(Cc2ccccc2)CC1 (centres undefined) | 7.42% (inactive)
CC(C)c1c(C(=O)N/N=C/c2ccccc2C(=O)O)nnn1-c1nonc1N | 2.66% (inactive)
CC(C)CCNC(=O)Cn1c(=O)oc2cc(S(=O)(=O)N3CC(C)CC(C)C3)ccc21 (centres undefined) | 4.15% (inactive)

SMILES | activation
N=C1C(c2nc3ccccc3[nH]2)=C(O)CN1NC(=O)c1c[nH]c2ccccc12 | 41.7% (active)
CN1C(=O)C2CC(O)C(SC3CC4C(=O)N(C)C(=O)C4CC3O)CC2C1=O (centres undefined) | -0.78% (inactive)
CCOC(=O)CC1(NC(=O)c2cc(COc3cncc(Cl)c3)on2)CCCCC1 | 4.12% (inactive)
CC(C)N(Cc1ccccc1)C(=O)COC(=O)c1ccccc1SCC(=O)N1CCCC1 | 15.6% (inactive)
CN1C(=O)CN2CCc3ccccc3C2c2cc(Cl)ccc21 (centres undefined) | 3.95% (inactive)
CC(=O)c1c(N2CCN(c3ccc(F)cc3)CC2)nc(=S)n(-c2ccccc2)c1C | -0.41% (inactive)
CCc1nc2ccc(C(=O)N3CCN(c4cccc(Cl)c4)CC3)cc2nc1CC | 1.12% (inactive)
COC(=O)[C@]1(Cc2ccccc2)NC=C(C(=O)c2ccccc2)[C@@H]1c1cccc(OC)c1 | 0.41% (inactive)
CC1CN(S(=O)(=O)c2cccc(C(F)(F)F)c2)CN1C(=O)N1CCOCC1 (centres undefined) | -1.03% (inactive)
COC(=O)C1=C(C(=O)OC)C2C=C(C(C)C)C1C(=O)C2(C)O (centres undefined) | 1.68% (inactive)
C=CCOC(=O)C1=C[C@H](c2ccc(Br)cc2)C[C@H](OCCCCO)O1 | 8.86% (inactive)
C/C(CC(=O)Nc1cccc(C(F)(F)F)c1)=N\NC(=O)C(=O)NCC(C)C | 4.66% (inactive)
CN(C(=O)CN(CCO)CC(=O)N(C)C(C)(C)Cc1ccccc1)C(C)(C)Cc1ccccc1 | 125% (active)
C#CCOc1ccc(/C=C2/C(=O)NN(c3ccccc3)C2=O)cc1OC | 52.3% (active)
Cc1cc(=O)[nH]c(Nc2cccc(Br)c2)n1 | 26.1% (inactive)
COc1ccccc1N(CC(=O)NC1CCCC1)C(=O)C1(C)CC(=O)N=C2C=CC(C)=CN21 (centres undefined) | 2.01% (inactive)
O=C(c1noc2c1CCCC2)N1CCc2ccccc2C1 | 54.6% (active)
O=C(CO/N=C/c1ccccc1O)NNC(=O)c1ccccc1Cl | 8.86% (inactive)
CCOC(=O)C1CSCCS(=O)(=O)N1Cc1ccc(Cl)cc1 (centres undefined) | 1.13% (inactive)
COc1ccccc1-c1c(C#N)c(N)nc2c1CCC2 | -0.25% (inactive)
CCC1=Nc2cc(C(=O)NCCCN3CCOCC3)ccc2Sc2ccc(Br)cc21 | 9.87% (inactive)
CCc1c(-c2ccccc2OC)ncn1CCc1ccccc1OC | 53% (active)
